The source made the active and inactive calls.
Key:
Assay type in all cases: functional, cell-based
[1] = test system: L929; assay: Cytotoxicity against mouse L929 cells after 72 hrs
In short: (§1)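 Cells were exposed for 72 h of cultivation; L-929 mouse fibroblasts and HeLa human cells grown adherent, K-562 human leukemia cells grown nonadherent. Result given as IC50 in µg/mL.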

[2] = test system: K562; assay: Cytotoxicity against human K562 cells after 72 hrs; in short: as §1
[3] = test system: HeLa; assay: Cytotoxicity against human HeLa cells after 72 hrs; in short: as §1

Measured: Activity

O=C1N[C@@H](Cc2c[nH]c3ccccc23)C(=O)N[C@H]1Cc1c[nH]c2ccccc12
inactive: all assays above

C=CC(C)(C)c1[nH]c2ccccc2c1C[C@@H]1NC(=O)[C@H](Cc2c[nH]c3ccccc23)NC1=O
inactive: all assays above

C=CC(C)(C)c1[nH]c2ccccc2c1C[C@@H]1NC(=O)[C@H](Cc2c(C(C)(C)C=C)[nH]c3ccccc23)NC1=O
inactive: all assays above

Source: ChEMBL document CHEMBL1142616, “New diketopiperazine alkaloids from Penicillium fellutanum” (J Nat Prod, 2000)
